Blank lines part the entries; values can stand above or below the molecule they belong to.
Assays:
Cytochrome P450 3A4 [1] = target: T1, Cytochrome P450 3A4 (Homo sapiens, UniProt P08684); experiment: Substrate activity at CYP3A4 (unknown origin) assessed as enzyme-mediated compound turnover assessed per pmol protein at 10 uM; assay type: ADME
Cytochrome P450 3A5 [2] = target: T2, Cytochrome P450 3A5 (Homo sapiens, UniProt P20815); experiment: Substrate activity at CYP3A5 (unknown origin) assessed as enzyme-mediated compound turnover assessed per pmol protein at 10 uM; assay type: ADME
[3] = Substrate activity at CYP450 in human liver microsomes with NADPH-generating system assessed as CYP-mediated benzoic acid (6R,7S)-2,6,10-trihydroxy-1,3,11,12-tetramethoxy-6,7-dimethyl-5,6,7,8-tetrahydro-dibenzo[a,c]cycloocten-5-yl ester formation at 5 uM after 25 mins in presence of CYP inhibitor ABT; assay type: ADME
Procedure, shortened: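 Substrate at 5 μM in pooled HLM (0.2 mg protein/mL) with NADPH-generating system in 100 mM phosphate pH 7.4, 37 °C, with or without inhibitor: ketoconazole 1 μM for CYP3A. CYP3cide 1 μM and ABT 500 μM were preincubated with NADPH-generating system at 37 °C for 25 min. Metabolite quantified by UFLC-DAD. Three experiments in duplicate.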

[4] = Intrinsic clearance in human liver microsomes assessed per mg liver microsome; assay type: ADME
Procedure, shortened: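 HLM at 0.4 mg/mL, 20 min at 37 °C, in 100 mM potassium phosphate pH 7.4 with NADPH-generating system (1 mM NADP+, 10 mM glucose-6-phosphate, 1 unit/mL G6PDH, 4 mM MgCl2). Substrate at 2–200 μM, 1% methanol. Km and Vmax from nonlinear regression. CLint = Vmax/Km. Three experiments in duplicate, mean ± SD.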

Cytochrome P450 3A5 [5] = target: T2, Cytochrome P450 3A5; experiment: Substrate activity at recombinant human CYP3A5 expressed in bactosomes assessed as intrinsic clearance by measuring ratio of Vmax/Km for 2-O-demethylation assessed per pmol protein; assay type: ADME; settings: recombinant enzyme
Procedure, shortened: (§1)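 Bactosome rhCYP3A4 (40 nM, 20 min) or rhCYP3A5 (20 nM, 5 min) incubated at 37 °C with substrate at 2–200 μM in 100 mM potassium phosphate pH 7.4 with NADPH-generating system, 1% methanol. Stopped with ice-cold methanol, demethylated metabolite quantified by UFLC-DAD. Km and Vmax from nonlinear regression; CLint = Vmax/Km. Three experiments in duplicate.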

Cytochrome P450 3A4 [6] = target: T1, Cytochrome P450 3A4; experiment: Substrate activity at recombinant human CYP3A4 expressed in bactosomes assessed as intrinsic clearance by measuring ratio of Vmax/Km for 2-O-demethylation assessed per pmol protein; assay type: ADME; settings: recombinant enzyme; procedure, shortened: as §1
Cytochrome P450 3A5 [7] = target: Cytochrome P450 3A5 (Homo sapiens, UniProt P20815, F210L); experiment: (§2) Substrate activity at full length CYP3A5 F210L mutant (unknown origin) expressed in […] assessed as enzyme-mediated benzoic acid (6R,7S)-2,6,10-trihydroxy-1,3,11,12-tetramethoxy-6,7-dimethyl-5,6,7,8-tetrahydro-dibenzo[a,c]cycloocten-5-yl ester formation after 60 mins in presence of NADPH by UFLC-DAD analysis relative to wild type CYP3A5; assay type: ADME, cell-based; settings: s9, 1 h
Cytochrome P450 3A5 (Homo sapiens, UniProt P20815, F210L), sequence (P20815 whole entry F210L): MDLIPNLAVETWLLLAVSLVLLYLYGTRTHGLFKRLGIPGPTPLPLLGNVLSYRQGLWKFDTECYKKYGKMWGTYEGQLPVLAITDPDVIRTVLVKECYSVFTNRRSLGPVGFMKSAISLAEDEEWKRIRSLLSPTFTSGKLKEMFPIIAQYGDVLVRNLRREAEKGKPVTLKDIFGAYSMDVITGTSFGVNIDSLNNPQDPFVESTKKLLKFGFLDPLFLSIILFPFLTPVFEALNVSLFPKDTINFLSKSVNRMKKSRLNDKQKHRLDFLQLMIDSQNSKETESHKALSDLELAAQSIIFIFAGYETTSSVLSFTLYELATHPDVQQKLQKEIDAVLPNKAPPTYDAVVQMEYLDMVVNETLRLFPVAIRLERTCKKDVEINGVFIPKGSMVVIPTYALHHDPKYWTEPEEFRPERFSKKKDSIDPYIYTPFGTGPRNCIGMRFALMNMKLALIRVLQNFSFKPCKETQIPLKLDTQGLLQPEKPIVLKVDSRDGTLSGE
Procedure, shortened: (§3)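 Full-length CYP3A4/CYP3A5 cDNA mutants transfected into COS-7 cells (4 μg plasmid per well). After 24 h, cells were sonicated and S9 fractions prepared (9000g supernatant). Incubation: 5 mg/mL S9 and 50 μM substrate in 100 mM potassium phosphate pH 7.4 with NADPH-generating system, 37 °C, 60 min. Stopped with methanol, metabolite quantified by UFLC-DAD.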

Cytochrome P450 3A4 [8] = target: Cytochrome P450 3A4 (Homo sapiens, UniProt P08684, L210F); experiment: as §2, with “CYP3A4 L210F” for “CYP3A5 F210L”, “analysis” for “analysis relative to”, “CYP3A4” for “CYP3A5”; assay type: cell-based; settings: 1 h; procedure, shortened: as §3
Cytochrome P450 3A4 (Homo sapiens, UniProt P08684, L210F), sequence (P08684 2-503 L210F limits assumed): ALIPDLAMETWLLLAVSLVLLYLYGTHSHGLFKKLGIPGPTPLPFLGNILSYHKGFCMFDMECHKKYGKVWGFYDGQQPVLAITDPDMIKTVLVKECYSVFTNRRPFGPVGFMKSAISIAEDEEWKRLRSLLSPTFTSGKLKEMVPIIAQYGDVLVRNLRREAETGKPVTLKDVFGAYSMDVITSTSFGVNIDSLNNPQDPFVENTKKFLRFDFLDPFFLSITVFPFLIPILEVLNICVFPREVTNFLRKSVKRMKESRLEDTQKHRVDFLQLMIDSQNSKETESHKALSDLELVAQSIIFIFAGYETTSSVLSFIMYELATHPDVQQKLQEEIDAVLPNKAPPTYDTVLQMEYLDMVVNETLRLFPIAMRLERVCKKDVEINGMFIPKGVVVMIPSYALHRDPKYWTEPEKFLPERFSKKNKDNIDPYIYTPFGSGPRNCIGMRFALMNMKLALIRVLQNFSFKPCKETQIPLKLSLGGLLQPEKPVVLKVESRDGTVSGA

HepG2 = experiment: Cytotoxicity against human HepG2 cells at 300 uM by CCK-8 assay; assay type: cell-based; settings: hepg2, 300 µM
Procedure, shortened: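 HepG2 viability after exposure measured with CCK-8 kit. Cells grown in complete DMEM with 10% FCS.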

Cytochrome P450 3A5 [9] = target: T2, Cytochrome P450 3A5; experiment: Substrate activity at CYP3A5 in human Caco2 cell s9 fractions assessed as enzyme-mediated benzoic acid (6R,7S)-2,6,10-trihydroxy-1,3,11,12-tetramethoxy-6,7-dimethyl-5,6,7,8-tetrahydro-dibenzo[a,c]cycloocten-5-yl ester formation at 50 uM after 60 mins by LC-MS/MS analysis; assay type: ADME, S9 Fraction; settings: s9, 1 h
Procedure, shortened: (§4)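 HepG2 or Caco-2 cells grown to 90% confluence in 75 cm2 flasks, trypsinized, sonicated in ice-cold PBS. S9 taken as the 9000g 20-min supernatant, protein by BCA. Incubated with 50 μM substrate and NADPH-generating system, pH 7.4 phosphate, 37 °C for 60 min. Stopped with ice-cold methanol, then centrifuged.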

Cytochrome P450 3A5 [10] = target: T2, Cytochrome P450 3A5; experiment: Substrate activity at CYP3A5 in human HepG2 cell s9 fractions assessed as enzyme-mediated benzoic acid (6R,7S)-2,6,10-trihydroxy-1,3,11,12-tetramethoxy-6,7-dimethyl-5,6,7,8-tetrahydro-dibenzo[a,c]cycloocten-5-yl ester formation at 50 uM after 60 mins by LC-MS/MS analysis; assay type: ADME, S9 Fraction; settings: s9, 1 h; procedure, shortened: as §4
[11] = Drug metabolism in human liver microsomes assessed as Vmax for 2-O-demethylation; assay type: ADME, microsome
Procedure, shortened: (§5)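 Pooled HLM at 0.4 mg/mL incubated 20 min at 37 °C with substrate at 2, 5, 10, 20, 50, 100, 200 μM. Buffer was 100 mM potassium phosphate pH 7.4 with an NADPH-generating system, methanol 1% (v/v) final, 3 min preincubation. Reaction stopped with ice-cold methanol; 2-O-demethylated metabolite read by UFLC-DAD. Apparent Km and Vmax from nonlinear regression; three experiments in duplicate.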

[12] = Drug metabolism in human liver microsomes assessed as Km for 2-O-demethylation; assay type: ADME, microsome; procedure, shortened: as §5
[13] = Drug metabolism in S9 fractions (unknown origin) assessed as benzoic acid (6R,7S)-2,6,10-trihydroxy-1,3,11,12-tetramethoxy-6,7-dimethyl-5,6,7,8-tetrahydro-dibenzo[a,c]cycloocten-5-yl ester formation in presence of UDP-glucuronic acid by UFLC-DAD analysis; assay type: ADME, subcellular, S9 fraction
[14] = Drug metabolism in s9 fractions (unknown origin) assessed as benzoic acid (6R,7S)-2,6,10-trihydroxy-1,3,11,12-tetramethoxy-6,7-dimethyl-5,6,7,8-tetrahydro-dibenzo[a,c]cycloocten-5-yl ester formation in presence of 3'-phosphoadenosine-5'-phosphosulfate by UFLC-DAD analysis; assay type: ADME, subcellular, S9 fraction
[15] = Drug metabolism in s9 fractions (unknown origin) assessed as benzoic acid (6R,7S)-2,6,10-trihydroxy-1,3,11,12-tetramethoxy-6,7-dimethyl-5,6,7,8-tetrahydro-dibenzo[a,c]cycloocten-5-yl ester formation in presence of S-adenosyl-L-methionine by UFLC-DAD analysis; assay type: ADME, subcellular, S9 fraction
Cytochrome P450 3A5 [16] = target: T2, Cytochrome P450 3A5; experiment: Substrate activity at CYP3A5 in human liver microsomes assessed as enzyme-mediated benzoic acid (6R,7S)-2,6,10-trihydroxy-1,3,11,12-tetramethoxy-6,7-dimethyl-5,6,7,8-tetrahydro-dibenzo[a,c]cycloocten-5-yl ester formation at 5 uM by LC-MS/MS analysis; assay type: ADME
[17] = substrate: COc1cc2c(c(OC)c1OC)-c1c(cc(O)c(OC)c1OC)C[C@H](C)[C@](C)(O)[C@H]2OC(=O)c1ccccc1; experiment: Substrate activity at recombinant human CYP3A5 expressed in bactosomes assessed as Km for 2-O-demethylation after 5 mins by Eadie-Hofstee plot method; assay type: ADME
Procedure, shortened: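 Bactosome rhCYP3A5 (20 nM, coexpressed with human NADPH-P450 reductase) incubated 5 min at 37 °C with substrate 2–200 μM in 100 mM potassium phosphate pH 7.4 with NADPH-generating system, final methanol 1%. Reaction stopped with ice-cold methanol. Metabolite measured by UFLC-DAD. Apparent Km from nonlinear regression, plotted as Eadie–Hofstee. Three independent experiments in duplicate, mean ± SD.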

T1 sequence (P08684 whole entry): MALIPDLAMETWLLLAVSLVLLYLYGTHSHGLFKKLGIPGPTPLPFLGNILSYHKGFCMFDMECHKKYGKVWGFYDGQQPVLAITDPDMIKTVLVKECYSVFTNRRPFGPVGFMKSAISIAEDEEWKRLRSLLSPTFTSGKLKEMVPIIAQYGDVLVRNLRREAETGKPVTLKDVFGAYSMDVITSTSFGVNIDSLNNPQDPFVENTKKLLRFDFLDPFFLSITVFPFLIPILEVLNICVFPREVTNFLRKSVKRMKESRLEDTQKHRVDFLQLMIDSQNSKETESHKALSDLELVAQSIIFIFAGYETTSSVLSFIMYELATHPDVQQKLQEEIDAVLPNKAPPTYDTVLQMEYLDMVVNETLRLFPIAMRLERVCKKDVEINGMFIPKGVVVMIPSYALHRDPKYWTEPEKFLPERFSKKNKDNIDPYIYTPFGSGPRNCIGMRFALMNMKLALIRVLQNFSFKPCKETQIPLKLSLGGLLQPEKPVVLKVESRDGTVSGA

Drug metabolism (Cytochrome P450 3A4 [1]): 10 to 15 pmol/min | Drug metabolism (Cytochrome P450 3A5 [2]): 4 to 9 pmol/min
Molecule: COc1cc2c(c(O)c1OC)-c1c(cc(OC)c(OC)c1OC)C[C@H](C)[C@H](C)C2

Drug metabolism (Cytochrome P450 3A4 [1]): Metabolite_Notdetected | Drug metabolism (Cytochrome P450 3A5 [2]): Metabolite_Notdetected
Molecule: COc1cc2c(c(OC)c1OC)-c1c(cc3c(c1OC)OCO3)C[C@H](C)[C@@](C)(O)C2OC(=O)c1ccccc1 (stereo partly specified)

Drug metabolism (Cytochrome P450 3A4 [1]): >= 30 pmol/min | Drug metabolism (Cytochrome P450 3A5 [2]): 1 to 3 pmol/min
Molecule: COc1cc2c(c(OC)c1OC)-c1c(cc(OC)c(OC)c1OC)C[C@](C)(O)[C@@H](C)C2 [SCHIZANDRIN]

Drug metabolism (Cytochrome P450 3A4 [1]): Metabolite_Notdetected | Drug metabolism (Cytochrome P450 3A5 [2]): Metabolite_Notdetected
Molecule: COc1cc2c(c(OC)c1OC)-c1c(cc3c(c1OC)OCO3)C[C@H](C)[C@H](C)C2 [WUWEIZISU B]

Drug metabolism (Cytochrome P450 3A4 [1]): 4 to 9 pmol/min | Drug metabolism (Cytochrome P450 3A5 [2]): 1 to 3 pmol/min
Molecule: COc1cc2c(c(OC)c1OC)-c1c(cc3c(c1OC)OCO3)C(OC(=O)c1ccccc1)[C@](C)(O)[C@@H](C)C2 (stereo partly specified)

Drug metabolism (Cytochrome P450 3A4 [1]): Metabolite_Notdetected | Drug metabolism (Cytochrome P450 3A5 [2]): Metabolite_Notdetected
Molecule: COc1c2c(cc3c1-c1c(cc4c(c1OC)OCO4)C[C@H](C)[C@H](C)C3)OCO2 [SCHISANDRIN C]

Drug metabolism (Cytochrome P450 3A4 [1]): 4 to 9 pmol/min | Drug metabolism (Cytochrome P450 3A5 [2]): 1 to 3 pmol/min
Molecule: COc1cc2c(c(OC)c1OC)-c1c(cc3c(c1OC)OCO3)C[C@H](C)[C@@](C)(O)C2O (stereo partly specified)

Drug metabolism (Cytochrome P450 3A4 [1]): 16 to 29 pmol/min | Drug metabolism (Cytochrome P450 3A5 [2]): 10 to 15 pmol/min
Molecule: COc1cc2c(c(OC)c1OC)-c1c(cc(OC)c(OC)c1OC)C[C@H](C)[C@H](C)C2 [SCHISANDRIN A]

Drug metabolism (Cytochrome P450 3A4 [1]): 4 to 9 pmol/min | Drug metabolism (Cytochrome P450 3A5 [2]): 1 to 3 pmol/min
Molecule: COc1c(O)cc2c(c1OC)-c1c(cc(O)c(OC)c1OC)C(O)[C@@H](C)[C@@H](C)C2 (stereo partly specified)

Drug metabolism (Cytochrome P450 3A4 [1]): 1 to 3 pmol/min | Drug metabolism (Cytochrome P450 3A5 [2]): >= 30 pmol/min | Drug metabolism [3]: Metabolite_Notdetected | microsomal CLint [4]: 50.2 µL/min/mg | Ratio (Cytochrome P450 3A5 [5]): 10.7 µL/min/pmol | Ratio (Cytochrome P450 3A4 [6]): 0.46 µL/min/pmol | fold change (FC) (Cytochrome P450 3A5 [7]): 2.1 | fold change (FC) (Cytochrome P450 3A4 [8]): 2.6 | Drug metabolism (Cytochrome P450 3A5 [9]): Metabolite_Detected | Drug metabolism (Cytochrome P450 3A5 [10]): Metabolite_Detected | Vmax [11]: 248.5 pmol/min/mg | Km [12]: 4.95 µM | Drug metabolism [13]: Metabolite_Notdetected | Drug metabolism [14]: Metabolite_Notdetected | Drug metabolism [15]: Metabolite_Notdetected | Drug metabolism (Cytochrome P450 3A5 [16]): 23.2 to 159 pmol/min/mg
Molecule: COc1cc2c(c(OC)c1OC)-c1c(cc(O)c(OC)c1OC)C[C@H](C)[C@](C)(O)[C@H]2OC(=O)c1ccccc1
Activity (HepG2): Non-Toxic

Drug metabolism (Cytochrome P450 3A4 [1]): Metabolite_Notdetected | Drug metabolism (Cytochrome P450 3A5 [2]): Metabolite_Notdetected
Molecule: C/C=C(/C)C(=O)OC1c2cc(OC)c(OC)c(OC)c2-c2c(cc3c(c2OC)OCO3)C[C@H](C)[C@@]1(C)O (stereo partly specified)

Drug metabolism (Cytochrome P450 3A4 [1]): 10 to 15 pmol/min | Drug metabolism (Cytochrome P450 3A5 [2]): 1 to 3 pmol/min
Molecule: COc1cc2c(c(OC)c1OC)-c1c(cc3c(c1OC)OCO3)C[C@H](C)[C@@](C)(O)C2 [BESIGOMSIN]

B1: Cytochrome P450 3A5 (Homo sapiens) (protein)
chain: MDLIPNLAVETWLLLAVSLVLLYLYGTRTHGLFKRLGIPGPTPLPLLGNVLSYRQGLWKFDTECYKKYGKMWGTYEGQLPVLAITDPDVIRTVLVKECYSVFTNRRSLGPVGFMKSAISLAEDEEWKRIRSLLSPTFTSGKLKEMFPIIAQYGDVLVRNLRREAEKGKPVTLKDIFGAYSMDVITGTSFGVNIDSLNNPQDPFVESTKKFLKFGFLDPLFLSIILFPFLTPVFEALNVSLFPKDTINFLSKSVNRMKKSRLNDKQKHRLDFLQLMIDSQNSKETESHKALSDLELAAQSIIFIFAGYETTSSVLSFTLYELATHPDVQQKLQKEIDAVLPNKAPPTYDAVVQMEYLDMVVNETLRLFPVAIRLERTCKKDVEINGVFIPKGSMVVIPTYALHHDPKYWTEPEEFRPERFSKKKDSIDPYIYTPFGTGPRNCIGMRFALMNMKLALIRVLQNFSFKPCKETQIPLKLDTQGLLQPEKPIVLKVDSRDGTLSGE
Km [17]: 5.9 µM | Vmax [17]: 6.34e-05 µmol/min
